How the values were obtained:
[1] = Drug metabolism in human assessed as drug excretion in urine at 50 mg, po up to 12 hrs by liquid scintillation counting; type: ADME, organism-based; conditions: in vivo
Procedure, shortened: (§1)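 Healthy males received a single 50-mg oral [14C]saxagliptin solution (91.5 µCi) after a 10-h fast. Urine collected 0–12 h, 12–24 h, then at 24-h intervals to 168 h; feces collected at 24-h intervals. Radioactivity counted by LSC: urine directly, feces as ~20% w/w homogenate combusted before counting. Result expressed as % of actual dose, based on syringe weights.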

[2] = Drug metabolism in human assessed as drug excretion in urine at 50 mg, po after 12 to 24 hrs by liquid scintillation counting; type: ADME, organism-based; conditions: in vivo; procedure, shortened: as §1
[3] = Drug metabolism in human assessed as drug excretion in urine at 50 mg, po after 24 to 48 hrs by liquid scintillation counting; type: ADME, organism-based; conditions: in vivo; procedure, shortened: as §1
[4] = Drug metabolism in human assessed as drug excretion in urine at 50 mg, po after 48 to 168 hrs by liquid scintillation counting; type: ADME, organism-based; conditions: in vivo; procedure, shortened: as §1
[5] = Drug metabolism in human assessed as total drug excretion in urine at 50 mg, po up to 168 hrs by liquid scintillation counting; type: ADME, organism-based; conditions: in vivo; procedure, shortened: as §1
[6] = Drug metabolism in human assessed as drug excretion in feces at 50 mg, po up to 24 hrs by liquid scintillation counting; type: ADME, organism-based; conditions: in vivo; procedure, shortened: as §1
[7] = Drug metabolism in human assessed as drug excretion in feces at 50 mg, po after 24 to 48 hrs by liquid scintillation counting; type: ADME, organism-based; conditions: in vivo; procedure, shortened: as §1
[8] = Drug metabolism in human assessed as drug excretion in feces at 50 mg, po after 48 to 72 hrs by liquid scintillation counting; type: ADME, organism-based; conditions: in vivo; procedure, shortened: as §1
[9] = Drug metabolism in human assessed as drug excretion in feces at 50 mg, po after 72 to 96 hrs by liquid scintillation counting; type: ADME, organism-based; conditions: in vivo; procedure, shortened: as §1
[10] = Drug metabolism in human assessed as drug excretion in feces at 50 mg, po after 96 to 144 hrs by liquid scintillation counting; type: ADME, organism-based; conditions: in vivo; procedure, shortened: as §1
[11] = Drug metabolism in human assessed as total drug excretion in feces at 50 mg, po up to 144 hrs by liquid scintillation counting; type: ADME, organism-based; conditions: in vivo; procedure, shortened: as §1
Liver microsome [12] = test: Drug metabolism in human liver microsomes assessed as formation of mono-hydroxylated metabolite at 10 uM after 1 hr by LC-MS/MS analysis in presence of NADPH; type: ADME
Procedure, shortened: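 Pooled HLM at 1 mg/ml protein, incubated with 10 µM [14C]saxagliptin and 1 mM NADPH in 100 mM phosphate buffer pH 7.4 at 37°C for 60 min. Quenched with ice-cold acetonitrile; supernatant analysed by LC-MS/MS and off-line radioanalysis.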

Liver microsome [13] = test: Drug metabolism in human liver microsomes assessed as formation of 5-hydroxy saxagliptin at 10 uM after 1 hr by LC-MS/MS analysis in absence of NADPH; type: ADME
Liver microsome [14] = test: Drug metabolism in human liver microsomes assessed as formation of 5-hydroxy saxagliptin at 10 uM after 30 mins by LC-MS/MS analysis in presence of 1-aminobenzotriazole
Liver microsome [15] = test: Drug metabolism in human liver microsomes assessed as formation of 5-hydroxy saxagliptin at 1 uM after 30 mins by LC-MS/MS analysis in presence of ketoconazole and troleandomycin
[16] = substrate: N#C[C@@H]1C[C@@H]2C[C@@H]2N1C(=O)[C@@H](N)C12CC3CC(CC(O)(C3)C1)C2; test: Drug metabolism in assessed as human CYP3A5-mediated formation of 5-hydroxy saxagliptin Michaelis-Menten kinetic analysis; type: ADME
Procedure, shortened: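 M2 formation kinetics measured in triplicate at twelve saxagliptin concentrations from 1 to 800 µM. Enzyme source was pooled HLM (0.25 mg/ml, 30 min, 37°C) or expressed CYP3A4 or CYP3A5 (10 pmol/ml, 10 min). Incubations contained 1 mM NADPH and 2 mM MgCl2 in phosphate buffer pH 7.4.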

Row | Drug excretion [1] [%] | Drug excretion [2] [%] | Drug excretion [3] [%] | Drug excretion [4] [%] | Drug excretion [5] [%] | Drug excretion [6] [%] | Drug excretion [7] [%] | Drug excretion [8] [%] | Drug excretion [9] [%] | Drug excretion [10] [%] | Drug excretion [11] [%] | Drug metabolism (Liver microsome [12]) | Drug metabolism (Liver microsome [13]) | Drug metabolism (Liver microsome [14]) | Drug metabolism (Liver microsome [15]) | Molecule | Km [16] [µM] | Vmax [16] [µmol/min]
1 | 68.15 | 3.26 | 1.9 | 1.6 | 74.89 | 7.22 | 8.46 | 2.86 | 1.13 | 2.39 | 22.05 | metabolite_detected | metabolite_not_detected | metabolite_not_detected | metabolite_not_detected | N#C[C@@H]1C[C@@H]2C[C@@H]2N1[14C](=O)[14C@@H](N)C12CC3CC(CC(O)(C3)C1)C2 |  | 
2 |  |  |  |  |  |  |  |  |  |  |  |  |  |  |  | Cytochrome P450 3A5 (Homo sapiens) (protein) MDLIPNLAVETWLLLAVSLVLLYLYGTRTHGLFKRLGIPGPTPLPLLGNVLSYRQGLWKFDTECYKKYGKMWGTYEGQLPVLAITDPDVIRTVLVKECYSVFTNRRSLGPVGFMKSAISLAEDEEWKRIRSLLSPTFTSGKLKEMFPIIAQYGDVLVRNLRREAEKGKPVTLKDIFGAYSMDVITGTSFGVNIDSLNNPQDPFVESTKKFLKFGFLDPLFLSIILFPFLTPVFEALNVSLFPKDTINFLSKSVNRMKKSRLNDKQKHRLDFLQLMIDSQNSKETESHKALSDLELAAQSIIFIFAGYETTSSVLSFTLYELATHPDVQQKLQKEIDAVLPNKAPPTYDAVVQMEYLDMVVNETLRLFPVAIRLERTCKKDVEINGVFIPKGSMVVIPTYALHHDPKYWTEPEEFRPERFSKKKDSIDPYIYTPFGTGPRNCIGMRFALMNMKLALIRVLQNFSFKPCKETQIPLKLDTQGLLQPEKPIVLKVDSRDGTLSGE | 252 | 2.4e-05

From ChEMBL document CHEMBL3526095, “Characterization of the in vitro and in vivo metabolism and disposition and cytochrome P450 inhibition/induction profile of saxagliptin in human” (Drug Metab Dispos, 2012)
